Among the data in ChEMBL document CHEMBL1126127, “Nonprostanoid prostacyclin mimetics. 2. 4,5-Diphenyloxazole derivatives” (J Med Chem, 1992) are IC50 values, retold here.

Bounds are passed on as bounds.

The test can be described thus: Inhibition of ADP-induced human platelet aggregation. The class given is functional. The procedure, abridged: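 ADP-induced aggregation of human platelets measured in platelet-rich plasma by aggregometry. Protocol follows earlier reports. IC50 values come from a single experiment or from the mean of duplicates.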
As for `O=C(O)CCCOc1ccccc1/C=C/c1nc(-c2ccccc2)c(-c2ccccc2)o1`, the IC50 (usually the point on the concentration scale where inhibition reaches its midpoint) is more than 75 µM.

The compound `O=C(O)CCCCOc1ccccc1Cc1nc(-c2ccccc2)c(-c2ccccc2)o1` came in with an IC50 of more than 74 µM.

With `O=C(O)COc1cccc(CSc2nc(-c3ccccc3)c(-c3ccccc3)o2)c1`, 9.6 µM corresponded to half-maximal inhibition (IC50).

`O=C(O)/C=C/c1cccc(CCc2nc(-c3ccccc3)c(-c3ccccc3)o2)c1` displayed an IC50 of 0.66 µM.

`CC(Oc1cccc(CCc2nc(-c3ccccc3)c(-c3ccccc3)o2)c1)C(=O)O` (stereo not drawn) showed an IC50 of 4 µM.

For `COc1ccc(OCC(=O)O)cc1CCc1nc(-c2ccccc2)c(-c2ccccc2)o1`, the IC50 was more than 75 µM.

`COc1ccc(/C=C/c2nc(-c3ccccc3)c(-c3ccccc3)o2)cc1OCC(=O)O`: the IC50 is more than 75 µM.

For `O=C(O)COc1ccccc1CCc1nc(-c2ccccc2)c(-c2ccccc2)o1`, the IC50 is more than 80 µM.

As to `O=C(O)CCCCCCCCCc1nc(-c2ccccc2)c(-c2ccccc2)o1`, the IC50 is more than 80 µM.

With `O=C(O)CCc1cccc(OCc2nc(-c3ccccc3)c(-c3ccccc3)o2)c1`, the IC50 was more than 80 µM.

As to `COc1c(/C=C/c2nc(-c3ccccc3)c(-c3ccccc3)o2)cccc1OCC(=O)O`, inhibition was half-maximal at 0.5 µM (IC50).

In turn, `O=C(O)CCCOc1ccccc1CCc1nc(-c2ccccc2)c(-c2ccccc2)o1` came in with an IC50 of more than 75 µM.

`O=C(O)c1ccc(OCCCc2nc(-c3ccccc3)c(-c3ccccc3)o2)cc1` gave an IC50 of 40 µM.

On to `O=C(O)COc1cccc(-c2nc(-c3ccccc3)c(-c3ccccc3)o2)c1`, for which the IC50 was more than 84 µM.

Compound `O=C(O)CCc1nc(-c2ccccc2)c(-c2ccccc2)o1` [OXAPROZIN] returned an IC50 of more than 100 µM.

In turn, `O=C(O)COc1ccccc1/C=C/c1nc(-c2ccccc2)c(-c2ccccc2)o1` came in with an IC50 of more than 80 µM.

For the compound `O=C(O)c1ccc(OCCCCc2nc(-c3ccccc3)c(-c3ccccc3)o2)cc1`, the IC50 is more than 77 µM.

`O=C(O)COc1cccc(C#Cc2nc(-c3ccccc3)c(-c3ccccc3)o2)c1` registered an IC50 of 60 µM.

Consider `CC(C)(Oc1cccc(CCc2nc(-c3ccccc3)c(-c3ccccc3)o2)c1)C(=O)O`, for which the IC50 was more than 75 µM.

The compound `O=C(O)CCCCOc1ccc(-c2nc(-c3ccccc3)c(-c3ccccc3)o2)cc1` had an IC50 of more than 77 µM.

`CCCCC[C@H](O)/C=C/[C@@H]1[C@H]2C/C(=C/CCCC(=O)O)O[C@H]2C[C@H]1O` [EPOPROSTENOL] gave an IC50 of 8 µM.

Consider `O=C(O)CCCCCCCOc1nc(-c2ccccc2)c(-c2ccccc2)n1-c1ccccc1` [OCTIMIBATE], for which the half-inhibitory concentration (IC50) came to 1.02 µM.

In the case of `COc1ccc(CCc2nc(-c3ccccc3)c(-c3ccccc3)o2)cc1OCC(=O)O`, the IC50 is more than 75 µM.

For the compound `O=C(O)c1cccc(OCCCc2nc(-c3ccccc3)c(-c3ccccc3)o2)c1`, the IC50 was more than 80 µM.

`c1ccc(-c2nc(CCc3cccc(OCC4N=NN=N4)c3)oc2-c2ccccc2)cc1` came in with a half-inhibitory concentration (IC50) of 1.5 µM.

Compound `O=C(O)CCCc1nc(-c2ccccc2)c(-c2ccccc2)o1` registered an IC50 of more than 104 µM.

In turn, `COc1ccc(OCC(=O)O)cc1/C=C/c1nc(-c2ccccc2)c(-c2ccccc2)o1` gave an IC50 of more than 75 µM.

As for `O=C(O)CCCCCCCCc1nc(-c2ccccc2)c(-c2ccccc2)o1`, 2.5 µM corresponded to half-maximal inhibition (IC50).

The compound `O=C(O)c1cccc(OCCCCc2nc(-c3ccccc3)c(-c3ccccc3)o2)c1` yielded an IC50 of more than 77 µM.

In turn, `O=C(O)COc1ccc(/C=C/c2nc(-c3ccccc3)c(-c3ccccc3)o2)cc1` returned an IC50 of 10 µM.

Compound `O=C(O)CCCCOc1cccc(-c2nc(-c3ccccc3)c(-c3ccccc3)o2)c1` yielded an IC50 of 4.6 µM.

Take `O=C(O)CCCOc1cccc(-c2nc(-c3ccccc3)c(-c3ccccc3)o2)c1`: half-maximal inhibition (IC50) required 80 µM.

Take `O=C(O)CCCOc1ccc(-c2nc(-c3ccccc3)c(-c3ccccc3)o2)cc1`: the half-inhibitory concentration (IC50) is more than 80 µM.

With `O=C(O)COc1cccc(Cc2nc(-c3ccccc3)c(-c3ccccc3)o2)c1`, the IC50 was more than 82 µM.

Take `O=C(O)CCc1cccc(CCc2nc(-c3ccccc3)c(-c3ccccc3)o2)c1`: the IC50 amounted to 16 µM.

As to `O=C(O)CCCOc1ccc(/C=C/c2nc(-c3ccccc3)c(-c3ccccc3)o2)cc1`, the IC50 is more than 75 µM.

`O=C(O)COc1cccc(/C=C\c2nc(-c3ccccc3)c(-c3ccccc3)o2)c1` returned an IC50 of 0.18 µM.

On to `O=C(O)CCCOc1ccc(Cc2nc(-c3ccccc3)c(-c3ccccc3)o2)cc1`, for which the IC50 was more than 76 µM.

`O=C(O)CCCOc1cccc(/C=C/c2nc(-c3ccccc3)c(-c3ccccc3)o2)c1` showed an IC50 of more than 75 µM.

For `O=C(O)CCCOc1cccc(Cc2nc(-c3ccccc3)c(-c3ccccc3)o2)c1`, the IC50 is more than 76 µM.

The compound `O=C(O)COc1ccc(Cc2nc(-c3ccccc3)c(-c3ccccc3)o2)cc1` registered an IC50 of more than 82 µM.

Regarding `O=C(O)/C=C/c1cccc(OCc2nc(-c3ccccc3)c(-c3ccccc3)o2)c1`, inhibition was half-maximal at 14 µM (IC50).

In turn, `O=C(O)COc1cccc(/C=C/c2nc(-c3ccccc3)c(-c3ccccc3)o2)c1` came in with an IC50 of 13 µM.

`O=C(O)CCCCCCc1nc(-c2ccccc2)c(-c2ccccc2)o1` registered an IC50 of more than 91 µM.

As to `COc1c(CCc2nc(-c3ccccc3)c(-c3ccccc3)o2)cccc1OCC(=O)O`, the IC50 was 1.4 µM.

The compound `O=C(O)C(CCCCCCCc1nc(-c2ccccc2)c(-c2ccccc2)o1)C(=O)O` had an IC50 of more than 76 µM.

For the compound `O=C(O)CCCCOc1ccccc1-c1nc(-c2ccccc2)c(-c2ccccc2)o1`, the IC50 was more than 77 µM.

For `O=C(O)CCCCCCCc1nc(-c2ccccc2)c(-c2ccccc2)o1`, the IC50 was more than 88 µM.

Compound `O=C(O)COc1cccc(OCc2nc(-c3ccccc3)c(-c3ccccc3)o2)c1` registered an IC50 of 1.2 µM.

Compound `O=C(O)CCCCc1nc(-c2ccccc2)c(-c2ccccc2)o1` returned an IC50 of more than 100 µM.

Compound `O=C(O)COc1ccc(CCc2nc(-c3ccccc3)c(-c3ccccc3)o2)cc1` came in with an IC50 of 9 µM.

Regarding `O=C(O)CCCOc1ccccc1-c1nc(-c2ccccc2)c(-c2ccccc2)o1`, the IC50 is more than 80 µM.

Compound `CC#CCC(C)[C@H](O)/C=C/[C@@H]1[C@H]2C/C(=C/CCCC(=O)O)C[C@H]2C[C@H]1O` (stereo partly drawn) [ILOPROST] yielded an IC50 of 2 µM.
